Calls of active or inactive are those of the source. No cut-off for these calls is given here. Positions of bridges follow the written chain, without caps; N, C: chain ends. Residues, ends and D or L forms follow the SMILES beside them. *: point of attachment. Stearoyl = CCCCCCCCCCCCCCCCCC(=O)*
What was measured:
Calu-6 [1] = assay: Antiproliferative activity against human Calu6 cells after 72 hrs by MTS assay; type: functional, cell-based; settings: Calu-6, 72 h
MCF7 = assay: Antiproliferative activity against human MCF7 cells after 72 hrs by MTS assay; type: functional, cell-based; settings: MCF7, 72 h
Calu-6 [2] = assay: Inhibition of cell proliferation in human Calu6 cells up to 1 uM after 72 hrs by MTS assay; type: functional, cell-based
How it was run: (§1)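 Calu-6 cells grown in EMEM with 10% FBS. Seeded at 2,000 cells/well and attached for one day, then treated 72 h at 37°C, 5% CO2. MTS added for 2 h and absorbance read at 490 nm minus 690 nm. % cell death calculated against untreated control. Mean of 3 determinations ± S.E.M.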

Calu-6 [3] = assay: Inhibition of cell proliferation in human Calu6 cells at 100 uM after 72 hrs by MTS assay; type: functional, cell-based; how it was run: as §1
[4] = target: LSD1/CoREST complex (Homo sapiens) (UniProt O60341+Q9UKL0); assay: Inhibition of recombinant human LSD1/CoREST at 500 nM preincubated for 5 mins followed by ART-(N,N-dimethyl-K)-QTARKSTGGKAPRKQLA substrate addition measured after 25 mins by fluorescence assay relative to control
K562 [5] = assay: Antiproliferative activity against human K562 cells assessed as cell death at 100 uM after 72 hrs by MTS assay relative to control; type: functional
K562 [6] = assay: Antiproliferative activity against human K562 cells assessed as cell death at 1 uM after 72 hrs by MTS assay relative to control; type: functional
K562 [7] = assay: Antiproliferative activity against human K562 cells after 72 hrs by MTS assay; type: functional, cell-based; settings: K562, 72 h
[8] = target: Lysine-specific histone demethylase 1A (Homo sapiens) (UniProt O60341); assay: Inhibition of LSD1 in human NCI-H526 cells assessed as increase in H3K4me2 marks at promoter of FEZ1 at 100 uM after 48 hrs by ChIP-qPCr method; type: cell-based
How it was run: (§2)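 NCI-H526 small cell lung carcinoma cells treated 48 h at 100 µM alongside an untreated control. Cells formaldehyde cross-linked, nuclei sonicated and chromatin enzymatically digested. IP with H3K4me2 antibody (normal rabbit IgG as negative control) on protein G magnetic beads. Purified DNA quantified by TaqMan qPCR at promoter regions; fold change by comparative CT (Livak). SD from three qPCR wells.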

[9] = target: Lysine-specific histone demethylase 1A (Homo sapiens) (UniProt O60341); assay: Inhibition of LSD1 in human NCI-H526 cells assessed as increase in H3K4me2 marks at promoter of IGFBP2 at 100 uM after 48 hrs by ChIP-qPCr method; type: cell-based; how it was run: as §2

LSD1/CoREST complex (Homo sapiens), sequence (Q9UKL0 whole entry, looked up, other chains not shown): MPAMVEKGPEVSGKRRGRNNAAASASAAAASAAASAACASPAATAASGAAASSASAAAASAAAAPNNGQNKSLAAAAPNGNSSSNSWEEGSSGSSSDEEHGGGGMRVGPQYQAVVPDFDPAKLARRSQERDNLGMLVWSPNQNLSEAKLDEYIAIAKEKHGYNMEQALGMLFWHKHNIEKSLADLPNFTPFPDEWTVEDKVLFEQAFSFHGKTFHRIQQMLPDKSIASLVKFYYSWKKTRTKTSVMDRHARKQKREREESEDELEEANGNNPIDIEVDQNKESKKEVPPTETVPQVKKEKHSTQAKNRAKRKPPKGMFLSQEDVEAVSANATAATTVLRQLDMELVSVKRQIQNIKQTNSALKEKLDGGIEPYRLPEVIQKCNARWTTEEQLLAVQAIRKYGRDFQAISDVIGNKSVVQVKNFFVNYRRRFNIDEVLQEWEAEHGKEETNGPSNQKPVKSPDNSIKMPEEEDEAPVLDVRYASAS

Structure (SMILES) | IC50 (Calu-6 [1]) [µM] | IC50 (MCF7) [µM] | inhibition (Calu-6 [2]) | inhibition (Calu-6 [3]) | inhibition [4] [%] | IC50 (K562 [7]) [µM] | also measured
CCCCCCCCCCCCCCCCCC(=O)NCCCC[C@H](NC(=O)[C@H](C)NC(=O)[C@H](CC(C)C)NC(=O)[C@H](CCC(N)=O)NC(=O)[C@H](CCCCN)NC(=O)[C@H](CCCNC(=N)N)NC(=O)[C@@H]1CCCN1C(=O)[C@H](C)NC(=O)[C@H](CCCCN)NC(=O)CNC(=O)CNC(=O)[C@@H](NC(=O)[C@@H]1CCC(=O)NCCCC[C@H](NC(=O)[C@H](CCSC)NC(=O)[C@@H](NC(=O)[C@H](CCCNC(=N)N)NC(=O)[C@H](C)N)[C@@H](C)O)C(=O)N[C@@H]([C@@H](C)O)C(=O)N[C@@H](C)C(=O)N[C@@H](CCCNC(=N)N)C(=O)N[C@@H](CCCCN)C(=O)N1)[C@@H](C)O)C(N)=O | 7.9 | 4.4 |  |  |  |  | 
CSCC[C@H](NC(=O)[C@H](C)NC(=O)[C@H](CCCNC(=N)N)NC(=O)[C@H](C)N)C(=O)N[C@H]1CCCCNC(=O)CC[C@@H](C(N)=O)NC(=O)[C@H](CCCCN)NC(=O)[C@H](CCCNC(=N)N)NC(=O)[C@H](C)NC(=O)[C@H]([C@@H](C)O)NC1=O (H-ARAMKTARKE-NH2; lactam 5-10) |  |  | inactive | inactive | 59.8 |  | 
CSCC[C@H](NC(=O)[C@H](C)NC(=O)[C@H](CCCNC(=N)N)NC(=O)[C@H](C)N)C(=O)N[C@H]1CCCCNC(=O)CC[C@@H](C(=O)N[C@H](C(=O)NCC(N)=O)[C@@H](C)O)NC(=O)[C@H](CCCCN)NC(=O)[C@H](CCCNC(=N)N)NC(=O)[C@H](C)NC(=O)[C@H]([C@@H](C)O)NC1=O (H-ARAMKTARKETG-NH2; lactam 5-10) |  |  | inactive | inactive | 67.3 |  | Activity (K562 [5]): 18%; Activity (K562 [6]): 90%
CSCC[C@H](NC(=O)[C@H](C)NC(=O)[C@H](CCCNC(=N)N)NC(=O)[C@H](C)N)C(=O)N[C@H]1CCCCNC(=O)CC[C@@H](C(=O)N[C@H](C(=O)NCC(=O)NCC(=O)N[C@@H](CCCCN)C(=O)N[C@@H](C)C(N)=O)[C@@H](C)O)NC(=O)[C@H](CCCCN)NC(=O)[C@H](CCCNC(=N)N)NC(=O)[C@H](C)NC(=O)[C@H]([C@@H](C)O)NC1=O (H-ARAMKTARKETGGKA-NH2; lactam 5-10) |  |  | inactive | inactive | 73.4 |  | Activity (K562 [5]): 11%; Activity (K562 [6]): 53%
CSCC[C@H](NC(=O)[C@H](C)NC(=O)[C@H](CCCNC(=N)N)NC(=O)[C@H](C)N)C(=O)N[C@H]1CCCCNC(=O)CC[C@@H](C(=O)N[C@H](C(=O)NCC(=O)NCC(=O)N[C@@H](CCCCN)C(=O)N[C@@H](C)C(=O)N2CCC[C@H]2C(=O)N[C@@H](CCCNC(=N)N)C(=O)N[C@@H](CCCCN)C(N)=O)[C@@H](C)O)NC(=O)[C@H](CCCCN)NC(=O)[C@H](CCCNC(=N)N)NC(=O)[C@H](C)NC(=O)[C@H]([C@@H](C)O)NC1=O (H-ARAMKTARKETGGKAPRK-NH2; lactam 5-10) |  |  | inactive | inactive | 98 |  | Activity (K562 [5]): 9.5%; Activity (K562 [6]): 59%
CCCCCCCCCCCCCCCCCC(=O)NCCCC[C@H](NC(=O)[C@H](C)NC(=O)[C@H](CC(C)C)NC(=O)[C@H](CCC(N)=O)NC(=O)[C@H](CCCCN)NC(=O)[C@H](CCCNC(=N)N)NC(=O)[C@@H]1CCCN1C(=O)[C@H](C)NC(=O)[C@H](CCCCN)NC(=O)CNC(=O)CNC(=O)[C@@H](NC(=O)[C@@H]1CCC(=O)NCCCC[C@H](NC(=O)[C@H](CCSC)NC(=O)[C@H](C)NC(=O)[C@H](CCCNC(=N)N)NC(=O)[C@H](C)N)C(=O)N[C@@H]([C@@H](C)O)C(=O)N[C@@H](C)C(=O)N[C@@H](CCCNC(=N)N)C(=O)N[C@@H](CCCCN)C(=O)N1)[C@@H](C)O)C(N)=O (H-ARAMKTARKETGGKAPRKQLAK(Stearoyl)-NH2; lactam 5-10) | 10.1 | 4.6 |  |  |  |  | 
CC(C)C[C@H](NC(=O)[C@H](CCC(N)=O)NC(=O)[C@H](CCCCN)NC(=O)[C@H](CCCNC(=N)N)NC(=O)[C@@H]1CCCN1C(=O)[C@H](C)NC(=O)[C@H](CCCCN)NC(=O)CNC(=O)CNC(=O)[C@@H](NC(=O)[C@@H]1CCC(=O)NCCCC[C@H](NC(=O)[C@H](C)NC(=O)[C@@H](NC(=O)[C@H](CCCNC(=N)N)NC(=O)[C@H](C)N)[C@@H](C)O)C(=O)N[C@@H]([C@@H](C)O)C(=O)N[C@@H](C)C(=O)N[C@@H](CCCNC(=N)N)C(=O)N[C@@H](CCCCN)C(=O)N1)[C@@H](C)O)C(=O)N[C@@H](C)C(N)=O (H-ARTAKTARKETGGKAPRKQLA-NH2; lactam 5-10) | 956 | 1240 |  |  |  | 139 | 
CSCC[C@H](NC(=O)[C@@H](NC(=O)[C@H](CCCNC(=N)N)NC(=O)[C@H](C)N)[C@@H](C)O)C(=O)N[C@H]1CCCCNC(=O)CC[C@@H](C(=O)N[C@H](C(=O)NCC(=O)NCC(=O)N[C@@H](CCCCN)C(=O)N[C@@H](C)C(=O)N2CCC[C@H]2C(=O)N[C@@H](CCCNC(=N)N)C(=O)N[C@@H](CCCCN)C(=O)N[C@@H](CCC(N)=O)C(=O)N[C@@H](CC(C)C)C(=O)N[C@@H](C)C(N)=O)[C@@H](C)O)NC(=O)[C@H](CCCCN)NC(=O)[C@H](CCCNC(=N)N)NC(=O)[C@H](C)NC(=O)[C@H](C)NC1=O (H-ARTMKAARKETGGKAPRKQLA-NH2; lactam 5-10) | 93 | 154 |  |  |  | 8.2 | 
CSCC[C@H](NC(=O)[C@@H](NC(=O)[C@H](CCCNC(=N)N)NC(=O)[C@H](C)N)[C@@H](C)O)C(=O)N[C@H]1CCCCNC(=O)CC[C@@H](C(=O)N[C@H](C(=O)N[C@@H](C)C(=O)NCC(=O)N[C@@H](CCCCN)C(=O)N[C@@H](C)C(=O)N2CCC[C@H]2C(=O)N[C@@H](CCCNC(=N)N)C(=O)N[C@@H](CCCCN)C(=O)N[C@@H](CCC(N)=O)C(=O)N[C@@H](CC(C)C)C(=O)N[C@@H](C)C(N)=O)[C@@H](C)O)NC(=O)[C@H](CCCCN)NC(=O)[C@H](CCCNC(=N)N)NC(=O)[C@H](C)NC(=O)[C@H]([C@@H](C)O)NC1=O (H-ARTMKTARKETAGKAPRKQLA-NH2; lactam 5-10) | 766 | 1010 |  |  |  | 42 | 
CSCC[C@H](NC(=O)[C@@H](NC(=O)[C@H](CCCNC(=N)N)NC(=O)[C@H](C)N)[C@@H](C)O)C(=O)N[C@H]1CCCCNC(=O)CC[C@@H](C(=O)N[C@H](C(=O)NCC(=O)NCC(=O)N[C@@H](C)C(=O)N[C@@H](C)C(=O)N2CCC[C@H]2C(=O)N[C@@H](CCCNC(=N)N)C(=O)N[C@@H](CCCCN)C(=O)N[C@@H](CCC(N)=O)C(=O)N[C@@H](CC(C)C)C(=O)N[C@@H](C)C(N)=O)[C@@H](C)O)NC(=O)[C@H](CCCCN)NC(=O)[C@H](CCCNC(=N)N)NC(=O)[C@H](C)NC(=O)[C@H]([C@@H](C)O)NC1=O (H-ARTMKTARKETGGAAPRKQLA-NH2; lactam 5-10) | 159 | 156 |  |  |  | 198 | 
CSCC[C@H](NC(=O)[C@@H](NC(=O)[C@H](CCCNC(=N)N)NC(=O)[C@H](C)N)[C@@H](C)O)C(=O)N[C@H]1CCCCNC(=O)CC[C@@H](C(=O)N[C@H](C(=O)NCC(=O)NCC(=O)N[C@@H](CCCCN)C(=O)N[C@@H](C)C(=O)N[C@@H](C)C(=O)N[C@@H](CCCNC(=N)N)C(=O)N[C@@H](CCCCN)C(=O)N[C@@H](CCC(N)=O)C(=O)N[C@@H](CC(C)C)C(=O)N[C@@H](C)C(N)=O)[C@@H](C)O)NC(=O)[C@H](CCCCN)NC(=O)[C@H](CCCNC(=N)N)NC(=O)[C@H](C)NC(=O)[C@H]([C@@H](C)O)NC1=O (H-ARTMKTARKETGGKAARKQLA-NH2; lactam 5-10) | 409 | 385 |  |  |  | 35.6 | 
c1ccc([C@@H]2C[C@H]2NC2CCNCC2)cc1 (relative stereo) |  |  |  |  |  |  | inhibition [8]: Active; inhibition [9]: Active

— ChEMBL document CHEMBL4196023, “Cyclic peptide inhibitors of lysine-specific demethylase 1 with improved potency identified by alanine scanning mutagenesis” (Eur J Med Chem, 2018)
